Test results reported in ChEMBL document CHEMBL4316592, “Synthesis of new derivatives of boehmeriasin A and their biological evaluation in liver cancer” (Eur J Med Chem, 2019).
Values belong to the molecule of their own block, whether it stands above or below them. Activity calls are given as the source filed them. No cut-off for these calls is given here.

Key:
[1] = Cytotoxicity against human FOCUS cells after 72 hrs by SRB assay; format: functional, cell-based; conditions: Homo sapiens, 72 h; read-out: IC50
In short: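 SRB assay. Cells plated per well (HCT116 3000; Huh7, Hep3B, HepG2, MCF-7 2000; Mahlavu, FOCUS, SNU475 1000) and grown 24 h. Compounds came from 20 mM DMSO stocks and were tested in triplicate, 40 to 2,5 (or 2,5 to 0,03) per printed range, for 72 h. Cells fixed in 10% TCA, stained with 0.4% SRB, dye dissolved in 10 mM Tris, A515 read. IC50 derived after DMSO normalization.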

[2] = system: Mahlavu; experiment: Cytotoxicity against human Mahlavu cells after 48 hrs by RTCA analysis; format: functional, cell-based
In short: (§1)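 xCELLigence impedance real-time growth assay. Huh7 (2000) or Mahlavu (1000) cells plated, treated after 24 h at log phase with a 2-fold dilution series (4 steps) from a top concentration of 1. Cell index recorded every 10 min for 24 h, then every 30 min. Growth inhibition normalized to DMSO; IC50 taken at 24, 48, 72 h.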

[3] = system: Mahlavu; experiment: Cytotoxicity against human Mahlavu cells after 72 hrs by RTCA analysis; format: functional, cell-based; in short: as §1
[4] = system: Huh-7; experiment: Induction of apoptosis in human HuH7 cells assessed as increase in cytochrome C levels at 1 uM by Hoechst staining-based assay; format: functional, cell-based
[5] = system: Huh-7; experiment: Induction of apoptosis in human HuH7 cells assessed as late apoptotic cells at 1 uM after 24 hrs by Annexin V-FITC/propidium iodide staining-based flow cytometric analysis (reference value: 2.51%); format: functional
[6] = system: Huh-7; experiment: Induction of apoptosis in human HuH7 cells assessed as late apoptotic cells at 1 uM after 48 hrs by Annexin V-FITC/propidium iodide staining-based flow cytometric analysis (reference value: 2.53%); format: functional
[7] = system: Huh-7; experiment: Induction of apoptosis in human HuH7 cells assessed as viable cells at 1 uM after 72 hrs by Annexin V-FITC/propidium iodide staining-based flow cytometric analysis (reference value: 97.20%); format: functional; conditions: Huh-7, 72 h, read-out: Activity
[8] = system: Huh-7; experiment: Induction of apoptosis in human HuH7 cells assessed as necrotic cells at 1 uM after 72 hrs by Annexin V-FITC/propidium iodide staining-based flow cytometric analysis (reference value: 0.43%); format: functional
[9] = system: Mahlavu; experiment: Induction of apoptosis in human Mahlavu cells assessed as early apoptotic cells at 1 uM after 72 hrs by Annexin V-FITC/propidium iodide staining-based flow cytometric analysis (reference value: 0.24%); format: functional
[10] = system: Huh-7; experiment: Cell cycle arrest in human HuH7 cells assessed as accumulation of cells at G1 phase at 1 uM after 24 hrs by propidium iodide staining-based flow cytometric analysis (reference value: 41.7%); format: functional
[11] = system: Huh-7; experiment: Cell cycle arrest in human HuH7 cells assessed as accumulation of cells at G2/M phase at 1 uM after 72 hrs by propidium iodide staining-based flow cytometric analysis (reference value: 28.2%); format: functional
[12] = system: Mahlavu; experiment: Cell cycle arrest in human Mahlavu cells assessed as accumulation of cells at G2/M phase at 1 uM after 24 hrs by propidium iodide staining-based flow cytometric analysis (reference value: 24.7%); format: functional
[13] = system: Mahlavu; experiment: Cell cycle arrest in human Mahlavu cells assessed as accumulation of cells at subG1 phase at 1 uM after 72 hrs by propidium iodide staining-based flow cytometric analysis (reference value: 22.4%); format: functional
[14] = system: Mahlavu; experiment: Cell cycle arrest in human Mahlavu cells assessed as accumulation of cells at G1 phase at 1 uM after 72 hrs by propidium iodide staining-based flow cytometric analysis (reference value: 44.6%); format: functional
[15] = system: Mahlavu; experiment: Cell cycle arrest in human Mahlavu cells assessed as accumulation of cells at G2/M phase at 1 uM after 72 hrs by propidium iodide staining-based flow cytometric analysis (reference value: 20%); format: functional
[16] = biological target: T1, Mitogen-activated protein kinase kinase kinase 5 (Homo sapiens) (UniProt Q99683); experiment: Inhibition of ASK1 Ser-966 phosphorylation in human HuH7 cells at 1 uM after 24 to 72 hrs by Western blot analysis; format: cell-based
T1 sequence (whole entry): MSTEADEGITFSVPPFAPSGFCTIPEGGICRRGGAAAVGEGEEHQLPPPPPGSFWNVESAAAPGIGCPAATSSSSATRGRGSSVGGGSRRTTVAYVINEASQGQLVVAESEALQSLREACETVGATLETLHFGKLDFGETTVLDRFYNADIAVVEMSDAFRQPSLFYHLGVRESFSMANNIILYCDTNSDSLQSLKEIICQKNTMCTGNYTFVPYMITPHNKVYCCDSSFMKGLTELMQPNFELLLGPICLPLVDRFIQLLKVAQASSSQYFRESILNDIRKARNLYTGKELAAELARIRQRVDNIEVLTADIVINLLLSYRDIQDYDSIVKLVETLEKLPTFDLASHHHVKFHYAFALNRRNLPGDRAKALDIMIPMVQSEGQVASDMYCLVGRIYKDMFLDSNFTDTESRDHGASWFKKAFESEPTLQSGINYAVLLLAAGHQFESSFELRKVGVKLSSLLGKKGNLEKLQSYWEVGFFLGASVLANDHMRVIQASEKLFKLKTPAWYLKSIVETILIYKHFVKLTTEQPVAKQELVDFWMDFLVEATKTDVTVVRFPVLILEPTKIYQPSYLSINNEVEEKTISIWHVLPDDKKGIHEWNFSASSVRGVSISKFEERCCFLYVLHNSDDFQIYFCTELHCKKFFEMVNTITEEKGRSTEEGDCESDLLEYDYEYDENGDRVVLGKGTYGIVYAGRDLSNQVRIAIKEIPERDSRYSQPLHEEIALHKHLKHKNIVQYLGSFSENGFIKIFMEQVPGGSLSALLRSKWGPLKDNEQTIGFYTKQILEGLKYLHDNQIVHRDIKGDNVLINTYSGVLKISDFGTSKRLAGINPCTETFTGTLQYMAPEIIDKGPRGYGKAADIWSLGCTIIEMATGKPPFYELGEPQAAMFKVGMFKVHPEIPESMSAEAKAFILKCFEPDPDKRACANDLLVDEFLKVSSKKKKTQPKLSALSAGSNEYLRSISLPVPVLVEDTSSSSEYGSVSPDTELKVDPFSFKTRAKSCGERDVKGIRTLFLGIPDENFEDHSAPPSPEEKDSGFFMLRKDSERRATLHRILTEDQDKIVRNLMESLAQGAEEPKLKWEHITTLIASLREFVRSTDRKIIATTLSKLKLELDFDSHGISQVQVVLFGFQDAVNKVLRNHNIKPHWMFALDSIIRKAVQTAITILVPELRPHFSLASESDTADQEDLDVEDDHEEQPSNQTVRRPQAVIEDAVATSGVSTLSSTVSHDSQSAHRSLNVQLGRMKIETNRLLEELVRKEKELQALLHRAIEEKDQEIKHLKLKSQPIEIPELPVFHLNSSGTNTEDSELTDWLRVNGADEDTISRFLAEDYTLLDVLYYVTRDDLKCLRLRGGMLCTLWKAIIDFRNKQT

[17] = organism: Homo sapiens; experiment: Induction of SAPK/JNK phosphorylation at Thr183/Tye185 residues in human HuH7 cells at 1 uM after 24 to 72 hrs by Western blot analysis; format: cell-based
[18] = system: Mahlavu; experiment: Down-regulation of CDK1 protein expression in human Mahlavu cells at 1 uM after 24 to 72 hrs by Western blot analysis; format: functional, cell-based

inhibition [16]: Active
Structure (SMILES): COc1ccc2c3c(c4cc(OC)c(OC)cc4c2c1)CN1CCCC[C@@H]1C3
IC50 [1]: 20 nM
IC50 [2]: 400 nM
IC50 [3]: 600 nM
Activity [4]: Active
Activity [5]: 1.03%
Activity [6]: 5.96%
viability at 1 µM [7]: 83.4%
Activity [8]: 0.34%
Activity [9]: 0.13%
Activity [10]: 43.1%
Activity [11]: 9.5%
Activity [12]: 23.7%
Activity [13]: 26.9%
Activity [14]: 14.1%
Activity [15]: 49.9%
Activity [17]: Active
Activity [18]: Active

inhibition [16]: Active
Structure (SMILES): COc1ccc2c3c(c4cc(OC)c(OC)cc4c2c1)CN1CCCCC1C3O (racemic)
IC50 [1]: 12 nM
IC50 [2]: 4 nM
IC50 [3]: 10 nM
Activity [4]: Active
Activity [5]: 0.93%
Activity [6]: 5.52%
viability at 1 µM [7]: 81.7%
Activity [8]: 0.13%
Activity [9]: 0%
Activity [10]: 31.6%
Activity [11]: 11.5%
Activity [12]: 32.4%
Activity [13]: 48.9%
Activity [14]: 9.5%
Activity [15]: 31.4%
Activity [17]: Active
Activity [18]: Active
